Values after ≈ are worked out from the molar mass of the structure shown.
How the values were obtained:
Candida tropicalis = experiment: Antifungal activity against clinical strain Candida tropicalis by microplate reader assay; assay type: functional
How it was run: (§1)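 Broth microdilution read by optical density at 630 nm. MIC80 is the first well with about 80% less growth than the drug-free well. Each concentration was run in three replicate wells, and values are means of three independent experiments.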

A549 = experiment: Cytotoxicity against human A549 cells assessed as reduction in cell viability by sulforhodamine B assay; assay type: functional, cell-based
How it was run: (§2)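 Cells were kept in RPMI-1640 with 10% FBS, 2 mM L-glutamine, 50 μM β-mercaptoethanol and penicillin/streptomycin, at 37 °C in 5% CO2. SRB assay used 100, 10, 1, 0.1 and 0.01 μM, each in triplicate. Percent inhibition was calculated against solvent control OD. IC50 came from Logit curve fitting and is the mean of three independent experiments.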

MKN-28 = experiment: Cytotoxicity against human MKN-28 cells assessed as reduction in cell viability by sulforhodamine B assay; assay type: functional, cell-based; how it was run: as §2
HCT-116 = experiment: Cytotoxicity against human HCT-116 cells assessed as reduction in cell viability by sulforhodamine B assay; assay type: functional, cell-based; how it was run: as §2
Candida albicans = experiment: Antifungal activity against Candida albicans ATCC 76615 by microplate reader assay; assay type: functional; conditions: ATTCC76615; how it was run: as §1
MCF7 = experiment: Cytotoxicity against human MCF7 cells assessed as reduction in cell viability by sulforhodamine B assay; assay type: functional, cell-based; how it was run: as §2
Candida parapsilosis = experiment: Antifungal activity against clinical strain Candida parapsilosis by microplate reader assay; assay type: functional; conditions: Lodderomyces parapsilosis; how it was run: as §1
Bel-7402 [1] = experiment: Cytotoxicity against human Bel-7402 cells assessed as reduction in cell viability by sulforhodamine B assay; assay type: functional, cell-based; how it was run: as §2
[2] = Cytotoxicity against human HO-8910 cells assessed as reduction in cell viability by sulforhodamine B assay; assay type: functional, cell-based; how it was run: as §2
Cryptococcus neoformans = experiment: Antifungal activity against Cryptococcus neoformans ATCC 32609 by microplate reader assay; assay type: functional; conditions: ATTCC32609; how it was run: as §1
HL-60 = experiment: Cytotoxicity against human HL-60 cells assessed as reduction in cell viability by sulforhodamine B assay; assay type: functional, cell-based; how it was run: as §2
SPC-A4 = experiment: Cytotoxicity against human SPC-A4 cells assessed as reduction in cell viability by sulforhodamine B assay; assay type: functional, cell-based; how it was run: as §2
H22 = experiment: Antitumor activity against mouse H22 cells implanted in KM mouse assessed as tumor growth inhibition at 25 mg/kg, IG administered everyday for 7 days relative to control; assay type: functional; conditions: H22, po, 168 h, time 7 day, read-out: TGI
How it was run: (§3)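 S-180 or H22 cells, about 2.5 × 10⁶ per mouse, injected s.c. in the right axilla of wild-type KM mice. Randomized after 24 h and dosed intragastrically for 7 days; sacrificed 24 h after the last dose. TGI = (W_C − W_T)/W_C × 100% from average tumor weight. n = 8; one-way ANOVA vs vehicle.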

Pyricularia oryzae = experiment: Antifungal activity against Pyricularia oryzae P-2B by measuring minimum morphological deformation concentration; assay type: functional; conditions: read-out: MEC
CCRF S-180 = experiment: Antitumor activity against mouse S-180 cells implanted in KM mouse assessed as tumor growth inhibition at 25 mg/kg, IG administered everyday for 7 days relative to control; assay type: functional; conditions: CCRF S-180, po, 168 h, time 7 day, read-out: TGI; how it was run: as §3
Bel-7402 [3] = experiment: Antitumor activity against human Bel-7402 cells implanted in BALB/c-nu mouse assessed as tumor growth inhibition at 100 mg/kg, IG administered everyday for 7 days relative to control; assay type: functional; conditions: Bel-7402, po, 168 h, time 7 day, read-out: TGI

SMILES | MIC80 (Candida tropicalis) | IC50 (A549) | IC50 (MKN-28) | IC50 (HCT-116) | MIC80 (Candida albicans) | IC50 (MCF7) | MIC80 (Candida parapsilosis) | IC50 (Bel-7402 [1]) | IC50 [2] | MIC80 (Cryptococcus neoformans) | IC50 (HL-60) | IC50 (SPC-A4) | inhibition in vivo at 25 mg/kg (H22) | minimal effective concentration (Pyricularia oryzae) | inhibition in vivo at 25 mg/kg (CCRF S-180) | inhibition in vivo at 100 mg/kg (Bel-7402 [3])
C=C(C)CCC[C@]1(C)OC(=O)[C@]23CC[C@@H]4C(=CCC5C(C)(C)[C@@H](O[C@@H]6OC[C@@H](OS(=O)(=O)O)[C@H](O)[C@H]6O[C@@H]6O[C@H](C)[C@@H](O[C@@H]7OC[C@@H](O)[C@H](O[C@@H]8O[C@H](CO)[C@@H](O)[C@H](OC)[C@H]8O)[C@H]7OS(=O)(=O)O)[C@H](O)[C@H]6O)CC[C@@]54C)[C@]2(C)C[C@H](OC(C)=O)[C@@H]31.[Na+].[Na+].[Na+] (some centres not stated) | 8 µg/mL | 0.75 µM | 2.03 µM | 0.93 µM | 4 µg/mL | 1.79 µM | 4 µg/mL | 1.3 µM | 1.9 µM | 16 µg/mL | 0.65 µM | 1.3 µM |  |  |  | 
O=c1[nH]cc(F)c(=O)[nH]1 [FLUOROURACIL] |  |  |  |  |  |  |  |  |  |  |  |  | 39.4% | ≤ 5 µg/mL | 39.4% | 
OC(Cn1cncn1)(Cn1cncn1)c1ccc(F)cc1F [FLUCONAZOLE] | 1 µg/mL (≈ 3.27 µM) |  |  |  | 0.25 µg/mL (≈ 0.816 µM) |  | 0.5 µg/mL (≈ 1.63 µM) |  |  | 2 µg/mL (≈ 6.53 µM) |  |  |  |  |  | 
O=c1[nH]c(=O)n(C2CCCO2)cc1F (configuration not stated) [TEGAFUR] |  |  |  |  |  |  |  |  |  |  |  |  |  |  |  | 81.8%
CO[C@@H]1[C@@H](O)[C@H](O[C@@H]2[C@@H](O)[C@H](O[C@H]3[C@H](O)[C@@H](O)[C@H](O[C@H]4[C@H](O[C@H]5CC[C@@]6(C)C(CC=C7[C@H]6CC[C@]68C(=O)O[C@@](C)(CCC=C(C)C)[C@H]6[C@@H](OC(C)=O)C[C@@]78C)C5(C)C)OC[C@@H](OS(=O)(=O)[O-])[C@@H]4O)O[C@@H]3C)OC[C@H]2O)O[C@H](CO)[C@H]1O.[Na+] (some centres not stated) | 30 µg/mL | 1.7 µM | 2.81 µM | 1.61 µM | 20 µg/mL | 2.3 µM | 32 µg/mL | 2.4 µM | 2.32 µM | 25 µg/mL | 1.65 µM | 3.67 µM |  |  |  | 
CCC(C)n1ncn(-c2ccc(N3CCN(c4ccc(OCC5COC(Cn6cncn6)(c6ccc(Cl)cc6Cl)O5)cc4)CC3)cc2)c1=O (configuration not stated) [ITRACONAZOLE] | 1 µg/mL (≈ 1.42 µM) |  |  |  | < 0.125 µg/mL |  | < 0.125 µg/mL |  |  | 2 µg/mL (≈ 2.83 µM) |  |  |  |  |  | 
C=C(C)CCC[C@]1(C)OC(=O)[C@]23CC[C@@H]4C(=CCC5C(C)(C)[C@@H](O[C@@H]6OC[C@@H](OS(=O)(=O)[O-])[C@H](O)[C@H]6O[C@@H]6O[C@H](C)[C@@H](O[C@@H]7OC[C@@H](O)[C@H](O[C@@H]8O[C@H](CO)[C@@H](O)[C@H](OC)[C@H]8O)[C@H]7O)[C@H](O)[C@H]6O)CC[C@@]54C)[C@]2(C)CC(=O)[C@@H]31.[Na+] (some centres not stated) | 25 µg/mL | 1.3 µM | 1.82 µM | 1.09 µM | 25 µg/mL | 1.56 µM | 25 µg/mL | 1.3 µM | 1.9 µM | 25 µg/mL | 1.95 µM | 1.5 µM |  |  |  | 
CN(C/C=C/C#CC(C)(C)C)Cc1cccc2ccccc12 [TERBINAFINE] | < 0.125 µg/mL |  |  |  | 32 µg/mL (≈ 110 µM) |  | < 0.125 µg/mL |  |  | < 0.125 µg/mL |  |  |  |  |  | 

— ChEMBL document CHEMBL4811272, “A new sulfated triterpene glycoside from the sea cucumber Colochirus quadrangularis, and evaluation of its antifungal, antitumor and immunomodulatory activities” (Bioorg Med Chem, 2021)
